Drawing on ChEMBL document CHEMBL1944596, “7,8-dichloro-1-oxo-β-carbolines as a versatile scaffold for the development of potent and selective kinase inhibitors with unusual binding modes” (J Med Chem, 2012), this text covers IC50 and ΔTm for two compounds.

The nature of assay [1]: Growth inhibition of human SEM cells after 48 hrs by WST-1 assay. Type of assay: functional, cell-based. Summed up: (§1)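 Compound (0–10 μM) added to the culture medium and incubated 48 h. Proliferation and viability read by WST-1 reagent. Survival expressed as percentage of control cultures and IC50 derived by curve fitting.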
The next assay deals with MV4-11. The assay is described as follows: Growth inhibition of human MV4-11 cells after 48 hrs by WST-1 assay. Type of assay: functional, cell-based. The note with it: MV4-11, 48 h. Summed up:
as §1
In general terms: Tetrazolium assays rely on reduction of a dye to a coloured formazan, in cell work by metabolically active cells.

Assay [2] is described as follows: Growth inhibition of human RS4:11 cells after 48 hrs by WST-1 assay. Type of assay: functional, cell-based. As to conditions: RS4-11, 48 h. The method in brief:
as §1

The test system of the next assay is K562. Kind of assay: Growth inhibition of human K562 cells after 48 hrs by WST-1 assay. Type of assay: functional, cell-based. The note with it: K562, 48 h. Summed up: as §1
The subject of a further assay is MOLM-13. The assay is described as follows: Growth inhibition of human MOLM13 cells after 48 hrs by WST-1 assay. Type of assay: functional, cell-based. The note with it: MOLM-13, 48 h. Summed up:
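Inhibitor at 0–10 μM added to the culture medium for 48 h. Proliferation and viability were read with WST-1 reagent. Survival was expressed as a percentage of control cultures, and IC50 was fitted from the concentration series.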

The target of assay [3] is Dual specificity protein kinase CLK4 (Homo sapiens) (UniProt Q9HAZ1). The assay is described as follows: Binding affinity to CLK4 assessed as change in thermal denaturation at 10 uM by thermal stability shift assay. Summed up:
(§2)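 Each compound was screened across a kinase panel by thermal stability shift assay. The read-out was the shift in protein melting temperature (ΔTm, in °C) relative to the unliganded kinase. A ΔTm of 4.0 °C served as the hit cutoff.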

Assay [4] has as its target AP2-associated protein kinase 1 (Homo sapiens) (UniProt Q2M2I8). Kind of assay: Binding affinity to AAK1 assessed as change in thermal denaturation at 10 uM by thermal stability shift assay. The method in brief: as §2
For assay [5], the target named is T1, Serine/threonine-protein kinase 17B (Homo sapiens) (UniProt O94768).
T1 sequence (whole entry): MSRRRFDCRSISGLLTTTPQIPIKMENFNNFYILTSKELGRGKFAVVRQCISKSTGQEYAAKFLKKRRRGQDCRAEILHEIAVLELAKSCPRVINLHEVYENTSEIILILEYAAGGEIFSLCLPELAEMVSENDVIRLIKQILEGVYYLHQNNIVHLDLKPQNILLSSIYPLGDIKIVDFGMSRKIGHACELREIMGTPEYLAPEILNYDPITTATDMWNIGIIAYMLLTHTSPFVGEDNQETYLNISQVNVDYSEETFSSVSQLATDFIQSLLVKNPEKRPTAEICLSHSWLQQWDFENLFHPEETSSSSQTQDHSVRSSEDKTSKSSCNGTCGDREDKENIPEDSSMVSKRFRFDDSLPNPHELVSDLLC
The assay is described as follows: Binding affinity to DRAK2 assessed as change in thermal denaturation at 10 uM by thermal stability shift assay. Summed up: as §2

The target in assay [6] is Death-associated protein kinase 3 (Homo sapiens) (UniProt O43293). The assay is described as follows: Binding affinity to N-terminus His6-tagged DAPK3 expressed in Escherichia coli BL21 (DE3) cells coexpressing pCOEX assessed as change in thermal denaturation at 10 uM by thermal stability shift assay. Summed up:
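DAPK3 was expressed in E. coli grown in TB with kanamycin and chloramphenicol at 37 °C, cooled to 25 °C, and induced with 0.5 mM IPTG. Binding was read as thermal-shift ΔTm in °C.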

The target of assay [7] is Serine/threonine-protein kinase pim-3 (Homo sapiens, UniProt Q86V86). Kind of assay: Binding affinity to PIM3 assessed as change in thermal denaturation at 10 uM by thermal stability shift assay. Summed up: as §2
Assay [8] deals with T2, Myosin light chain kinase family member 4 (Homo sapiens) (UniProt Q86YV6).
T2 sequence (whole entry): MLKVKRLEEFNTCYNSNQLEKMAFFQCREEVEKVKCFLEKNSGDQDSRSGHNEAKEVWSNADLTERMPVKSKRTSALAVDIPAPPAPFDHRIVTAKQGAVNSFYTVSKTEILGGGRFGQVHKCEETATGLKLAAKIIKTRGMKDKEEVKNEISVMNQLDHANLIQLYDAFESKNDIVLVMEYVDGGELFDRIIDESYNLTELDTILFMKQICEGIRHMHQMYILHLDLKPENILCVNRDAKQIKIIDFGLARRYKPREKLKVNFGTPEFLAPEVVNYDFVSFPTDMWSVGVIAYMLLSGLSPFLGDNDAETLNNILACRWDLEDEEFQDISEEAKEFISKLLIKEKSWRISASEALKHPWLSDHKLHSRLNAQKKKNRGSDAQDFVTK
Kind of assay: Binding affinity to SGK085 assessed as change in thermal denaturation at 10 uM by thermal stability shift assay. Summed up:
as §2

Assay [9] has as its target Serine/threonine-protein kinase pim-1 (Homo sapiens, UniProt P11309). Kind of assay: Binding affinity to PIM1 assessed as change in thermal denaturation at 10 uM by thermal stability shift assay. Summed up:
as §2

Assay [10] addresses T3, Cyclin-G-associated kinase (Homo sapiens) (UniProt O14976).
T3 sequence (whole entry): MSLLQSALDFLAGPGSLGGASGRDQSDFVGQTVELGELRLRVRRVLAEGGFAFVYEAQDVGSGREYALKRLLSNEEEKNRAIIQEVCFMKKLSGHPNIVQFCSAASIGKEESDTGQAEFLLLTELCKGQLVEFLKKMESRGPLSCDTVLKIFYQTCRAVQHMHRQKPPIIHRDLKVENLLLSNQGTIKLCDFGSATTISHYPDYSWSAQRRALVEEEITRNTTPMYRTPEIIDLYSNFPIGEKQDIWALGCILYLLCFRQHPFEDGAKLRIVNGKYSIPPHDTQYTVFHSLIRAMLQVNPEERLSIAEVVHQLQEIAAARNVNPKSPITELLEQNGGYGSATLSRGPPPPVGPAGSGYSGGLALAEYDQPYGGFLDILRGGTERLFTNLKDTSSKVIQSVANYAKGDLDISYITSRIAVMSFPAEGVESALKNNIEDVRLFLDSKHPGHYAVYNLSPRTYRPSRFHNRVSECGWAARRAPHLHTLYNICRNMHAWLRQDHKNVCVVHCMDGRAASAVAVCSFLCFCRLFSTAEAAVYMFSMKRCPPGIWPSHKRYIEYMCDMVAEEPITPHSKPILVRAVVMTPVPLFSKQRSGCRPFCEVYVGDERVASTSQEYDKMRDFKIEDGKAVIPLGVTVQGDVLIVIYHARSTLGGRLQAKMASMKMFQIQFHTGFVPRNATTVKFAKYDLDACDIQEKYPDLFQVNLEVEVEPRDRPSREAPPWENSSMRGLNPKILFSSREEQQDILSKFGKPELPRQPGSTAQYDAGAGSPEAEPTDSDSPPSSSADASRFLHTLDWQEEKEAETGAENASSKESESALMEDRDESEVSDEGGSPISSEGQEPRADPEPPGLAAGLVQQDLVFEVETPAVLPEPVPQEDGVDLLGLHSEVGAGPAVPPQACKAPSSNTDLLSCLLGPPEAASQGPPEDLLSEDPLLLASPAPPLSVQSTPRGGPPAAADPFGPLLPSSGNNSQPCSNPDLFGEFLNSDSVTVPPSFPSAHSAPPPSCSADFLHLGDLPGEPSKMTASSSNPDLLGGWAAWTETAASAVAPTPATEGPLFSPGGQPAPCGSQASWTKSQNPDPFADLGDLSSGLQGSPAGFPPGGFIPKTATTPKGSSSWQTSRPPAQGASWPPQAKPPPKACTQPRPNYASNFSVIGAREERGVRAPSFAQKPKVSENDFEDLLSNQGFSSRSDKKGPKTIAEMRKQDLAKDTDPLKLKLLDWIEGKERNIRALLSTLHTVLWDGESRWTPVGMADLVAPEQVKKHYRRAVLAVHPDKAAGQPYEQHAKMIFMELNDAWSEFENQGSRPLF
Kind of assay: Binding affinity to GAK assessed as change in thermal denaturation at 10 uM by thermal stability shift assay. Summed up: as §2

Assay [11] deals with T4, Serine/threonine-protein kinase 17A (Homo sapiens) (UniProt Q9UEE5).
T4 sequence (whole entry): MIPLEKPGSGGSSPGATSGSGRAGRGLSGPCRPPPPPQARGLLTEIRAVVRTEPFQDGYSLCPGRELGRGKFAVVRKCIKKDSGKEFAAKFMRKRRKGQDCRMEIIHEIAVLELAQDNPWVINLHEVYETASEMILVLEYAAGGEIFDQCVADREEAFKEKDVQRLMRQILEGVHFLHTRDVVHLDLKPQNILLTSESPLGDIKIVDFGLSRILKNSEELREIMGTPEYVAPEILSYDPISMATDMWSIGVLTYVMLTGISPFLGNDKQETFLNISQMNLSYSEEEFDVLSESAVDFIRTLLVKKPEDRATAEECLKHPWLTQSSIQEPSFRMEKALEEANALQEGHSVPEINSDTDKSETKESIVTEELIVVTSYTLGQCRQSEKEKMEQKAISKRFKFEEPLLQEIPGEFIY
The assay is described as follows: Binding affinity to DRAK1 assessed as change in thermal denaturation at 10 uM by thermal stability shift assay. Summed up: as §2

Assay [12] has as its target Dual specificity protein kinase CLK1 (Homo sapiens) (UniProt P49759). The assay is described as follows: Binding affinity to CLK1 assessed as change in thermal denaturation at 10 uM by thermal stability shift assay. The method in brief: as §2
Assay [13] has as its target Casein kinase II subunit alpha' (Homo sapiens) (UniProt P19784). The assay is described as follows: Binding affinity to CK2alpha2 assessed as change in thermal denaturation at 10 uM by thermal stability shift assay. Summed up: as §2

Chain of AP2-associated protein kinase 1 (Homo sapiens) (Q2M2I8 whole entry, looked up): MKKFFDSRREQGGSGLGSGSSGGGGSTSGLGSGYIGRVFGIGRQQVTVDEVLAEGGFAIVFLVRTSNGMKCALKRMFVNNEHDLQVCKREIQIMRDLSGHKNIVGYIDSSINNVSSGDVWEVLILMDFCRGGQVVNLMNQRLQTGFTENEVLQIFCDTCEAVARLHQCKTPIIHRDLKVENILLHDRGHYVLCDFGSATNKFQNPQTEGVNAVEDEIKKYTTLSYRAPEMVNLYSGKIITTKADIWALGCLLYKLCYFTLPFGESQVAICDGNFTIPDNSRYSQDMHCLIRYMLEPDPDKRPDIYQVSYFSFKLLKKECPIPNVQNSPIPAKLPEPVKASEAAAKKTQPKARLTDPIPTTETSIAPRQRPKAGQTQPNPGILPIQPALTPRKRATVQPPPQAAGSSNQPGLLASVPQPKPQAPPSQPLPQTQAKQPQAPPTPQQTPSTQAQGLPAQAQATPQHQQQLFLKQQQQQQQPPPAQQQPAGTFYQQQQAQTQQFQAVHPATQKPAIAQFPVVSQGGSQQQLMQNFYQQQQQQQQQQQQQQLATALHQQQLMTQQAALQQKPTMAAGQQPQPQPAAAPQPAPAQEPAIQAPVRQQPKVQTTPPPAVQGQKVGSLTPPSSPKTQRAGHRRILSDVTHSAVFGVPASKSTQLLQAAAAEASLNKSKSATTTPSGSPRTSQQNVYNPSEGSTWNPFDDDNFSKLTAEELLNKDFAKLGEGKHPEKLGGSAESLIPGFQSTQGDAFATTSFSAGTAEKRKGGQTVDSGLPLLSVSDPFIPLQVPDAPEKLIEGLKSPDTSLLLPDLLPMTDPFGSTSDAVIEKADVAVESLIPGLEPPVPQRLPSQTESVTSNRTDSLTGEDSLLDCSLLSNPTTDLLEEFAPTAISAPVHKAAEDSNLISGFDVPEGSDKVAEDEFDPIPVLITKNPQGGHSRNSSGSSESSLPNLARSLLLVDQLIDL
Chain of Serine/threonine-protein kinase pim-1 (P11309 whole entry, looked up): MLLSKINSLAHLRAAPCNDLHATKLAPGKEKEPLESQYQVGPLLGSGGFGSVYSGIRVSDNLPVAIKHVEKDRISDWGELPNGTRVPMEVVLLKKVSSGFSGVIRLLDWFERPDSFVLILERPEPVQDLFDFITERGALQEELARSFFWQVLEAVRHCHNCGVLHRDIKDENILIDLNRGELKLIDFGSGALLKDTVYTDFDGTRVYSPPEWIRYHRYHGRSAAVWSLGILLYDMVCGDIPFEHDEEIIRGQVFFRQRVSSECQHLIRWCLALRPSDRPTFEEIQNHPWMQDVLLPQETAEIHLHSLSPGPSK
Chain of Dual specificity protein kinase CLK4 (Homo sapiens) (Q9HAZ1 whole entry, looked up): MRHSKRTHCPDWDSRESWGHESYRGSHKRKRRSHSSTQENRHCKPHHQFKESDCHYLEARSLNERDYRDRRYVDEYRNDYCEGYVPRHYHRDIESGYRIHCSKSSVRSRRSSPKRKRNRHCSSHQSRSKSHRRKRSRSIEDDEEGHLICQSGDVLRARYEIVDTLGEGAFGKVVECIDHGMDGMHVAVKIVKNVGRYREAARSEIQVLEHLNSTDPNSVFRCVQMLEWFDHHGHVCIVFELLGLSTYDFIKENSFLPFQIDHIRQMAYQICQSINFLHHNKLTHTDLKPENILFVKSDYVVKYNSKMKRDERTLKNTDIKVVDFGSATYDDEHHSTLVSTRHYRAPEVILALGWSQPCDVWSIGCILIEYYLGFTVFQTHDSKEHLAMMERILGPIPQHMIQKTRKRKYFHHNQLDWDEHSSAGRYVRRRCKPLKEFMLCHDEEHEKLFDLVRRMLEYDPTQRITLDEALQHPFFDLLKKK
Chain of Casein kinase II subunit alpha' (Homo sapiens) (P19784 whole entry, looked up): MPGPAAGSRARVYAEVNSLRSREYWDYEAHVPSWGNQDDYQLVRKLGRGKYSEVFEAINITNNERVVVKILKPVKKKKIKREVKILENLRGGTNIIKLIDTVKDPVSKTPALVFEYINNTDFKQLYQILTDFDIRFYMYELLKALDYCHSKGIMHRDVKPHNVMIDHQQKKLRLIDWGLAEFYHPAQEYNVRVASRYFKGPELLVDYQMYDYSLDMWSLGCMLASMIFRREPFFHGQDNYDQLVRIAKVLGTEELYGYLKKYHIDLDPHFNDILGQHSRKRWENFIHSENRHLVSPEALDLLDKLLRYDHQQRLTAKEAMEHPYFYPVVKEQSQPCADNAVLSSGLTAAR
Chain of Dual specificity protein kinase CLK1 (Homo sapiens) (P49759 whole entry, looked up): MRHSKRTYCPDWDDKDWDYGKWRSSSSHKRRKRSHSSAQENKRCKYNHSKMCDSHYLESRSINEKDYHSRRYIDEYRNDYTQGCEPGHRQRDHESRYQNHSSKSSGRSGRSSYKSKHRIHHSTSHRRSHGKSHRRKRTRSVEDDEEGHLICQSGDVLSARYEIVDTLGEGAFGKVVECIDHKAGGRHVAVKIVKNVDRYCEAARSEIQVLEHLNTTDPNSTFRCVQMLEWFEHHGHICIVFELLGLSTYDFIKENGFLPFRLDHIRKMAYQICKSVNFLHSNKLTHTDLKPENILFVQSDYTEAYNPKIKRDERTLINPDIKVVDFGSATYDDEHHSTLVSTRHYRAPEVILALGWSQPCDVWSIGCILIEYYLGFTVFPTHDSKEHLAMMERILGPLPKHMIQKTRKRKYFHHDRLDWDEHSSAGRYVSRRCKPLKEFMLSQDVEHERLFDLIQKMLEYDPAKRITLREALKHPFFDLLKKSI
Chain of Death-associated protein kinase 3 (Homo sapiens) (O43293 whole entry, looked up): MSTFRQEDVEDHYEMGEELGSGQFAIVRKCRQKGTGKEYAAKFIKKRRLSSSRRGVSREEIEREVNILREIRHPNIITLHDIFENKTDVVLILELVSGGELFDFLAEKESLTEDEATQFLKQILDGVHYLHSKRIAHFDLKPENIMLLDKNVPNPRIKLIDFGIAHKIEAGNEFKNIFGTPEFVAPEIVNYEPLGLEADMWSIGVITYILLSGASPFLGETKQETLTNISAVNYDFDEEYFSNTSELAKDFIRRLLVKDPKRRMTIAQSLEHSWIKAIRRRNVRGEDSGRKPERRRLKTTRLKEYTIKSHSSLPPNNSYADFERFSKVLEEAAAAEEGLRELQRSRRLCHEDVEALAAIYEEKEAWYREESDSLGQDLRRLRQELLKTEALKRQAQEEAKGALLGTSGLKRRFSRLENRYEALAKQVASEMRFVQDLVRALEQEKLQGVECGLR

As for `CC(=O)c1cccc(-c2cnc3ccc(NCC4CC4)nn23)c1`, the IC50 in [1] was found to be 6 µM; in the assay with MV4-11, 0.4 µM; in [2], 8.8 µM; in the assay with K562 it was 8 µM; with MOLM-13, 0.3 µM.
As to `Cn1c2c(c3ccc(Cl)c(Cl)c31)C(C#N)C1(CCCCC1)NC2=O` (racemic), the ΔTm in assay [3] was determined as 1.1 °C; in assay [4], 1.7 °C; in assay [5], 2.9 °C; in assay [6], 4.7 °C; in assay [7], 4 °C; in [8], 0.5 °C. Also, the ΔTm in assay [9] worked out at 4.7 °C; in assay [10], 0.9 °C; in assay [11] it was 3 °C; in assay [12], 4 °C; in [13], 0.8 °C.

What is called IC50 is the concentration at which inhibition is half-maximal. Read a high IC50 as weaker potency in that assay. As a reminder, the ΔTm is the shift of the melting midpoint relative to a reference.
